# Results as given in ChEMBL document CHEMBL1138243, “Design of mechanism-based inhibitors of transthyretin amyloidosis: studies with biphenyl ethers and new structural templates” (J Med Chem, 2007).
# Several values for one entry are separate records, joined by “and”; a condition that tells them apart may be missing. Equal entries are not always repeated.
# Target: T1, Transthyretin (Homo sapiens, UniProt P02766)
# Test: Inhibition of transthyretin fibril formation at pH 4.4 at 100 uM
# Assay type: functional
# Procedure, shortened: (§1)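 Library screen of acid-mediated TTR fibril formation at pH 4.4 with inhibitor at 100 µM. TTR was at 7.2 µM.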
row,SMILES,inhibition
1,O=C(O)C1CSC(c2cccnc2)N1 (centres undefined),0%
2,CCCCC1NC(C(=O)O)CS1 (centres undefined),0%
3,NC(=O)CSc1ncc(-c2ccc(Cl)cc2)[nH]1,60.8%
4,COc1cc(C2NC(C(=O)O)CS2)ccc1O (centres undefined),0%
5,O=C1CCCC2=C1C(c1cccc(O)c1)NC(=S)N2 (centres undefined),0%
6,O=C(NC1CC1)c1cc(Sc2cccc(Cl)c2)nc2ccccc12,58.2%
7,O=C(O)C1CSC(c2ccc(O)cc2)N1 (centres undefined),0%
8,O=C1OC(c2ccc(Cl)cc2Cl)=N/C1=C/c1ccc(Cl)c(Cl)c1,0%
9,CSC1=NSC2=NC(=O)/C(=C\c3ccc[nH]3)C(=N)N12,0%
10,O=C(O)C1CSC(c2c(F)cccc2Cl)N1 (centres undefined),79.7%
11,O=C(NC(c1cccc([N+](=O)[O-])c1)c1cc(Cl)c2cccnc2c1O)c1cccnc1 (centres undefined),27.2%
12,O=C(O)C1CSC(c2ccc([N+](=O)[O-])cc2)N1 (centres undefined),0%
13,Cc1cc(C(=O)Nc2cc(Cl)ccc2O)no1,3.18% and 0%
14,O=C(O)c1cccc(-c2ccc(/C=C3/SC(=S)N(c4cccc(C(F)(F)F)c4)C3=O)o2)c1,0%
15,O=C(O)C1CSC(c2ccc(Cl)cc2)N1 (centres undefined),0%
16,CSC1=NSC2=NC(=O)/C(=C\c3ccc(Cl)cc3)C(=N)N12,32.9%
17,CCN1C(=O)/C(=C/c2ccc(N(CC)CC)cc2O)SC1=S,0%
18,CCOC(=O)c1c(N)sc(C(=O)NC2CCCCC2)c1C,41.9%
19,O=C(NC(c1ccco1)c1cc(Cl)c2cccnc2c1O)c1cccnc1 (centres undefined),63.3%

row,SMILES,inhibition
1,CCOC(=O)c1c(N)sc(C(=O)Nc2cc(C)cc(C)c2)c1C,12.2%
2,COc1ccc(C2NC(C(=O)O)CS2)cc1OC (centres undefined),0%
3,O=C1/C(=C\c2ccc(-c3ccc(Cl)cc3)o2)SC(=S)N1c1cccc(Cl)c1,0%
4,O=C(NC(c1ccccc1)c1cc(Cl)c2cccnc2c1O)c1cccnc1 (centres undefined),70.4%
5,O=C1CSC(c2ccc(Cl)cc2Cl)N1c1ccc(Cl)cc1 (centres undefined),79.7%
6,O=C(O)C1CSC(c2ccc(Cl)cc2Cl)N1 (centres undefined),77.7%
7,Nc1nc(F)cc(Oc2ccccc2F)n1,45.6%
8,Cc1ccsc1/C=c1\sc2nc(-c3cccs3)nn2c1=O,22.3%
9,NN1C(=O)/C(=C\c2ccc(Cl)cc2)NC1=S,0%
10,Cc1nc2c(C(=O)NCCC(C)C)cnn2c(O)c1Cc1ccccc1F,91.7%
11,Nc1nc(Cl)cc(Oc2ccccc2F)n1,47.6%
12,Cc1ccc(C2NC(C(=O)O)CS2)cc1 (centres undefined),85.7%
13,O=C(NCc1ccco1)c1cc(Sc2cccc(Cl)c2)nc2ccccc12,39.3%
14,O=C(O)c1ccc(Cl)c(N2C(=O)C3C4CCC(C4)C3C2=O)c1 (stereo in doubt; 34),0%
15,O=C(O)c1ccc(Cl)c(N2C(=O)C3C4CCC(C4)C3C2=O)c1 (stereo in doubt; 33),37.8%
16,Cc1ccc2nc(Nc3nc(O)c4ccccc4n3)nc(C)c2c1,31.1%
17,Nc1nc(F)cc(Oc2ccc(F)cc2)n1,16%
18,O=c1/c(=C\c2ccccc2Cl)sc2nc3ccccc3n12,29.1%

# Results, then the molecule that gave them:
row,inhibition,SMILES
1,10.4%,O=C(Nc1c2c(nn1-c1cccc(Cl)c1)C[S+]([O-])C2)c1ccccc1F (centres undefined)
2,0%,Cc1ccn2c(Nc3ccc(F)cc3)c(-c3ccccn3)nc2c1
3,0%,Cn1c(=O)c2c(nc(Oc3ccc(-n4cnnn4)cc3)n2C)n(C)c1=O
4,24.3%,CCCCN(CC)Cc1c(C)nc2c(ccc3ccccc32)c1O
5,0%,CCOc1cccc2c1OC(c1cccc(Cl)c1)N1N=C(c3cccs3)CC21 (centres undefined)
6,0%,O=C(c1cnc(Nc2ccc(F)cc2)c2ccccc12)n1ccnc1
7,0%,CCOC(=O)c1sc(=S)n(-c2cccc3ccccc23)c1N
8,0%,COc1ccc(/C=C2\SC(=S)N(c3ccc(O)cc3)C2=O)cc1
9,1.4%,COc1ccc(NC(=S)N(CCCN2CCOCC2)Cc2cccnc2)cc1
10,100%,Clc1ccccc1C1CC(c2cccs2)Nc2nnnn21 (centres undefined)
11,0%,Cc1nc2c(ccc3ccccc32)c(O)c1CN(C)Cc1ccccc1
12,65.3%,COc1cccc(C(=O)NC(c2ccccc2)c2cc(Cl)c3cccnc3c2O)c1 (centres undefined)
13,53.1%,Cc1nc2c(C(=O)NCc3ccc(F)cc3)cnn2c(O)c1Cc1ccccc1F
14,0%,O=C1OC(c2ccc(Cl)cc2Cl)=N/C1=C\c1cccs1
15,0%,O=C1/C(=C/c2ccc(Cl)cc2Cl)SC(=S)N1c1ccc(O)cc1
16,0%,Cc1ccc2nc(-c3ccc(Cl)s3)c(Nc3ccc(Cl)cc3)n2c1
17,0%,COc1ccc(NC(=S)N(CCCN2CCOCC2)Cc2cccs2)cc1
18,58.1%,CCC(=O)NC(c1ccc2c(c1)OCO2)c1cc(Cl)c2cccnc2c1O (centres undefined)
19,0%,CCN(CC)CCCN(Cc1ccco1)C(=S)Nc1ccc(OC)cc1
20,0%,COc1ccccc1NC(=S)N(CCCN1CCCCCC1)Cc1cccs1
21,102%,O=c1c2ccccc2nc2sc(Nc3ccc(F)cc3F)nn12
22,0%,Cc1ccc2nc(NC(=O)c3ccccc3O)sc2c1

row,inhibition,SMILES
1,0%,Oc1ccc(-c2nc3ncccn3c2Nc2ccc(Cl)cc2)cc1
2,0%,COc1cc(/C=C2\SC(=S)N(c3ccc(O)cc3)C2=O)ccc1O
3,0%,CCOC(=O)c1sc(=S)n(-c2ccc(Br)cc2)c1N
4,0%,O=C(O)CCCCCN1C(=O)/C(=C/c2c[nH]c3ccccc23)SC1=S
5,0%,O=C(Nc1c2c(nn1-c1ccc(F)cc1)C[S+]([O-])C2)c1ccccc1F (centres undefined)
6,0%,Cc1ccccc1Nc1c(-c2ccc(Cl)s2)nc2ccc(Cl)cn12
7,15.6%,COC(=O)c1sc(=S)n(-c2ccc(Cl)c(Cl)c2)c1N
8,0%,O=C(CSc1nccn1-c1cccc(Cl)c1)Nc1cccc2ccccc12
9,0%,Cc1ccc(/C=c2/sc3nc4ccccc4n3c2=O)cc1
10,33.1%,Cc1nc2c(ccc3ccccc32)c(O)c1CN1CCCC1
11,18.2%,Cc1nc2ccc(Cl)cc2c(O)c1CN1CCCC1
12,0%,Cc1nnc2c(Oc3ccc(Cl)cc3)nc3cc(Cl)ccc3n12
13,13.3%,FC(F)(F)c1cccc(NC(=S)N(CCCN2CCCCC2)Cc2cccs2)c1
14,0%,O=C1OC(/C=C/c2ccc(Cl)cc2Cl)=NC/1=C\c1cccs1
15,9.71%,CCc1ccc(Oc2cc(F)nc(N)n2)cc1
16,30.4%,Cc1nc2c(ccc3ccccc32)c(O)c1CN1CCOCC1
17,50%,Cn1ncc(/N=C/c2ccccc2O)c1C(=O)N1CCOCC1
18,0%,Cc1ccn2c(Nc3ccccc3C)c(-c3ccc(O)cc3)nc2c1
19,67.9%,O=C(O)CCc1nc(-c2cccs2)no1
20,0%,CCc1ccccc1NC(=S)N(CCN(C)C)Cc1cccs1
21,91.8%,O=[N+]([O-])c1ccc(Cl)cc1Sc1nc2ccccc2s1
22,0%,Cc1ccccc1C1=N/C(=C\c2sccc2C)C(=O)O1

# Target: T1, Transthyretin
# Test: Inhibition of transthyretin amyloidosis assessed as fibril formation pH 4.4 at 100 uM
# Assay type: functional
# Procedure, shortened: as §1
row,SMILES,percent fibril formation relative to control [%]
1,O=C(O)C1CSC(c2cccnc2)N1 (centres undefined),144
2,CCCCC1NC(C(=O)O)CS1 (centres undefined),128
3,NC(=O)CSc1ncc(-c2ccc(Cl)cc2)[nH]1,39.2
4,COc1cc(C2NC(C(=O)O)CS2)ccc1O (centres undefined),116
5,O=C1CCCC2=C1C(c1cccc(O)c1)NC(=S)N2 (centres undefined),106
6,O=C(NC1CC1)c1cc(Sc2cccc(Cl)c2)nc2ccccc12,41.8
7,O=C(O)C1CSC(c2ccc(O)cc2)N1 (centres undefined),120
8,O=C1OC(c2ccc(Cl)cc2Cl)=N/C1=C/c1ccc(Cl)c(Cl)c1,138
9,CSC1=NSC2=NC(=O)/C(=C\c3ccc[nH]3)C(=N)N12,202
10,O=C(O)C1CSC(c2c(F)cccc2Cl)N1 (centres undefined),20.3
11,O=C(NC(c1cccc([N+](=O)[O-])c1)c1cc(Cl)c2cccnc2c1O)c1cccnc1 (centres undefined),72.8
12,O=C(O)C1CSC(c2ccc([N+](=O)[O-])cc2)N1 (centres undefined),119
13,O=C(O)c1cccc(-c2ccc(/C=C3/SC(=S)N(c4cccc(C(F)(F)F)c4)C3=O)o2)c1,449
14,O=C(O)C1CSC(c2ccc(Cl)cc2)N1 (centres undefined),142
15,CSC1=NSC2=NC(=O)/C(=C\c3ccc(Cl)cc3)C(=N)N12,67.1
16,CCN1C(=O)/C(=C/c2ccc(N(CC)CC)cc2O)SC1=S,177
17,CCOC(=O)c1c(N)sc(C(=O)NC2CCCCC2)c1C,58.1
18,O=C(NC(c1ccco1)c1cc(Cl)c2cccnc2c1O)c1cccnc1 (centres undefined),36.7

row,SMILES,percent fibril formation relative to control [%]
1,CCOC(=O)c1c(N)sc(C(=O)Nc2cc(C)cc(C)c2)c1C,87.8
2,COc1ccc(C2NC(C(=O)O)CS2)cc1OC (centres undefined),129
3,O=C1/C(=C\c2ccc(-c3ccc(Cl)cc3)o2)SC(=S)N1c1cccc(Cl)c1,107
4,O=C(NC(c1ccccc1)c1cc(Cl)c2cccnc2c1O)c1cccnc1 (centres undefined),29.6
5,O=C1CSC(c2ccc(Cl)cc2Cl)N1c1ccc(Cl)cc1 (centres undefined),20.3
6,O=C(O)C1CSC(c2ccc(Cl)cc2Cl)N1 (centres undefined),22.3
7,Nc1nc(F)cc(Oc2ccccc2F)n1,54.4
8,Cc1ccsc1/C=c1\sc2nc(-c3cccs3)nn2c1=O,77.8
9,NN1C(=O)/C(=C\c2ccc(Cl)cc2)NC1=S,131
10,Cc1nc2c(C(=O)NCCC(C)C)cnn2c(O)c1Cc1ccccc1F,-86.7
11,Nc1nc(Cl)cc(Oc2ccccc2F)n1,52.4
12,Cc1ccc(C2NC(C(=O)O)CS2)cc1 (centres undefined),14.3
13,O=C(NCc1ccco1)c1cc(Sc2cccc(Cl)c2)nc2ccccc12,60.7
14,O=C(O)c1ccc(Cl)c(N2C(=O)C3C4CCC(C4)C3C2=O)c1 (stereo in doubt; 34),104
15,O=C(O)c1ccc(Cl)c(N2C(=O)C3C4CCC(C4)C3C2=O)c1 (stereo in doubt; 33),62.2
16,Cc1ccc2nc(Nc3nc(O)c4ccccc4n3)nc(C)c2c1,68.9
17,Nc1nc(F)cc(Oc2ccc(F)cc2)n1,84
18,O=c1/c(=C\c2ccccc2Cl)sc2nc3ccccc3n12,71

# Second part, the molecule after the results:
row,percent fibril formation relative to control [%],SMILES
1,89.5,O=C(Nc1c2c(nn1-c1cccc(Cl)c1)C[S+]([O-])C2)c1ccccc1F (centres undefined)
2,162,Cc1ccn2c(Nc3ccc(F)cc3)c(-c3ccccn3)nc2c1
3,155,Cn1c(=O)c2c(nc(Oc3ccc(-n4cnnn4)cc3)n2C)n(C)c1=O
4,75.7,CCCCN(CC)Cc1c(C)nc2c(ccc3ccccc32)c1O
5,146,CCOC(=O)c1sc(=S)n(-c2cccc3ccccc23)c1N
6,281,COc1ccc(/C=C2\SC(=S)N(c3ccc(O)cc3)C2=O)cc1
7,98.6,COc1ccc(NC(=S)N(CCCN2CCOCC2)Cc2cccnc2)cc1
8,0,Clc1ccccc1C1CC(c2cccs2)Nc2nnnn21 (centres undefined)
9,105,Cc1nc2c(ccc3ccccc32)c(O)c1CN(C)Cc1ccccc1
10,34.7,COc1cccc(C(=O)NC(c2ccccc2)c2cc(Cl)c3cccnc3c2O)c1 (centres undefined)
11,46.9,Cc1nc2c(C(=O)NCc3ccc(F)cc3)cnn2c(O)c1Cc1ccccc1F
12,136,O=C1OC(c2ccc(Cl)cc2Cl)=N/C1=C\c1cccs1
13,291,O=C1/C(=C/c2ccc(Cl)cc2Cl)SC(=S)N1c1ccc(O)cc1
14,113,Cc1ccc2nc(-c3ccc(Cl)s3)c(Nc3ccc(Cl)cc3)n2c1
15,102,COc1ccc(NC(=S)N(CCCN2CCOCC2)Cc2cccs2)cc1
16,41.9,CCC(=O)NC(c1ccc2c(c1)OCO2)c1cc(Cl)c2cccnc2c1O (centres undefined)
17,107,CCN(CC)CCCN(Cc1ccco1)C(=S)Nc1ccc(OC)cc1
18,104,COc1ccccc1NC(=S)N(CCCN1CCCCCC1)Cc1cccs1
19,-2.03,O=c1c2ccccc2nc2sc(Nc3ccc(F)cc3F)nn12
20,368,Cc1ccc2nc(NC(=O)c3ccccc3O)sc2c1
21,135,Oc1ccc(-c2nc3ncccn3c2Nc2ccc(Cl)cc2)cc1

row,percent fibril formation relative to control [%],SMILES
1,230,COc1cc(/C=C2\SC(=S)N(c3ccc(O)cc3)C2=O)ccc1O
2,164,CCOC(=O)c1sc(=S)n(-c2ccc(Br)cc2)c1N
3,126,O=C(O)CCCCCN1C(=O)/C(=C/c2c[nH]c3ccccc23)SC1=S
4,104,O=C(Nc1c2c(nn1-c1ccc(F)cc1)C[S+]([O-])C2)c1ccccc1F (centres undefined)
5,306,Cc1ccccc1Nc1c(-c2ccc(Cl)s2)nc2ccc(Cl)cn12
6,84.5,COC(=O)c1sc(=S)n(-c2ccc(Cl)c(Cl)c2)c1N
7,122,O=C(CSc1nccn1-c1cccc(Cl)c1)Nc1cccc2ccccc12
8,125,Cc1ccc(/C=c2/sc3nc4ccccc4n3c2=O)cc1
9,66.9,Cc1nc2c(ccc3ccccc32)c(O)c1CN1CCCC1
10,81.8,Cc1nc2ccc(Cl)cc2c(O)c1CN1CCCC1
11,114,Cc1nnc2c(Oc3ccc(Cl)cc3)nc3cc(Cl)ccc3n12
12,86.7,FC(F)(F)c1cccc(NC(=S)N(CCCN2CCCCC2)Cc2cccs2)c1
13,294,O=C1OC(/C=C/c2ccc(Cl)cc2Cl)=NC/1=C\c1cccs1
14,10.4,CCc1ccc(Oc2cc(F)nc(N)n2)cc1
15,69.6,Cc1nc2c(ccc3ccccc32)c(O)c1CN1CCOCC1
16,50,Cn1ncc(/N=C/c2ccccc2O)c1C(=O)N1CCOCC1
17,130,Cc1ccn2c(Nc3ccccc3C)c(-c3ccc(O)cc3)nc2c1
18,32.1,O=C(O)CCc1nc(-c2cccs2)no1
19,108,CCc1ccccc1NC(=S)N(CCN(C)C)Cc1cccs1
20,8.2,O=[N+]([O-])c1ccc(Cl)cc1Sc1nc2ccccc2s1
21,115,Cc1ccccc1C1=N/C(=C\c2sccc2C)C(=O)O1
